Experimental data collected from several papers.
Lines come from different studies, so protocols differ.
BRD4 BD1: Bromodomain-containing protein 4, BD1 (BRD4, Homo sapiens, UniProt O60885)
CYP2A6: Cytochrome P450 2A6 (CYP2A6, Homo sapiens, UniProt P11509)
HTR1D: 5-hydroxytryptamine receptor 1D (HTR1D, Homo sapiens, UniProt P28221)
Slc6a4: Sodium-dependent serotonin transporter (Slc6a4, Rattus norvegicus, UniProt P31652)

| Structure (SMILES) | target | test | setting | measurement | result |
| --- | --- | --- | --- | --- | --- |
| Oc1ccc(-c2nc(-c3ccncc3)c(-c3ccc(F)cc3)[nH]2)cc1 | BRD4 BD1 | binding, ITC | – | Kd | 3.42 µM |
| C#Cc1ccccc1-c1cc(=O)c2ccccc2o1 | CYP2A6 | enzyme activity, inhibitor | 6 min, pH 7.6 | Ki | > 25 µM |
| Nc1nc2c(ncn2[C@@H]2O[C@H](COP(=O)(O)OP(=O)(O)O)[C@@H](OP(=O)(O)OP(=O)(O)O)[C@H]2O)c(=O)[nH]1 | mpl (Escherichia coli, UniProt P37773) | binding, ITC | – | Kd | 752 µM |
| O=C1c2ccccc2CCN1CCCCN1CCN(c2cccc(Cl)c2Cl)CC1 | HTR1D | ligand displacement, radioligand | – | Ki | > 10 µM |
| c1ccc(-n2nnnc2N2CCNCC2)cc1 | Slc6a4 | ligand displacement, radioligand | – | Ki | > 20 µM |
| Cc1cnc(-c2ccc(-c3ccc(NC(=O)Nc4c(F)cc(F)cc4F)cc3F)c3c2C(=O)NC3)[nH]1 | Tyrosine-protein kinase Yes (YES1, Homo sapiens, UniProt P07947) | binding, competition with immobilised ligand | – | Kd | 0.31 µM |
| Cn1nnc2ccc(NC(=O)c3cccc(C(=O)O)c3)cc21 | BRD4 BD1 | binding, competition with immobilised ligand | – | Kd | 6.9 µM |
| CNC(=O)[C@@]12C[C@@H]1[C@@H](n1cnc3c(NC)nc(C#C[c-]4cccc4)nc31)[C@H](O)[C@@H]2O.[Fe+2].c1cc[cH-]c1 | Adenosine receptor A3 (Mus musculus, UniProt Q61618) | ligand displacement, radioligand | cell membranes | Ki | 0.00546 µM |
| CCCCN1CCC(COC(=O)c2ccc(N)c(OCF)c2)CC1 | HTR1D | cell-free assay, radioligand | – | Ki | > 10 µM |
| Cc1c(C(=O)NN2CCOCC2)nn(-c2ccc(Cl)cc2Cl)c1-c1ccc(I)cc1 | Mu-type opioid receptor (OPRM1, Homo sapiens, UniProt P35372) | ligand displacement, radioligand | cell membranes | Ki | 2.14 µM |
| C#Cc1ccc2cc(-c3ccccc3)c(=O)oc2c1 | CYP2A6 | enzyme activity, inhibitor | 6 min, pH 7.6 | Ki | > 25 µM |
| O[C@H]1[C@H](n2cnc3c(NC(C4CCCCC4)C4CCCCC4)nc(Cl)nc32)[C@H]2C[C@@]2(CF)[C@H]1O | HTR1D | cell-free assay, radioligand | – | Ki | 1.99 µM |
| C#Cc1cccc(-c2cc(=O)c3ccccc3o2)c1 | CYP2A6 | enzyme activity, inhibitor | 6 min, pH 7.6 | Ki | > 25 µM |
| CN1CCN(Cc2cccc(Oc3ccccc3)c2)CC1 | Slc6a4 | ligand displacement, radioligand | – | Ki | > 20 µM |
| C#Cc1ccc(-c2cc(=O)c3ccccc3o2)cc1 | CYP2A6 | enzyme activity, inhibitor | 6 min, pH 7.6 | Ki | > 25 µM |
| CCCN1CCN(c2ccc(-c3cncc(Cl)c3N3CCC4(CCNC4=O)CC3)cc2)CC1 | Glycogen synthase kinase-3 alpha (GSK3A, Homo sapiens, UniProt P49840) | cell-free assay | lysate | Kd | 1.75 µM |
